# Shown is part of a subset that was picked to be rich in hits.
# PTEN del growth: growth suppression of PTEN-null HCT116, primary screen, cell-based, CellTiter-Glo | HCT116 PTEN-null viability, 60 h; hits give low values | viability, % at 10 µM | 140,000 tested, 1.2% active | AID 827, 2007;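 active = viability at or below a set limit, 4 SD under the median of all tested compounds, cut at about 3.7% in these data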;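 also: PTEN knockout HCT116 line with beta catenin targeted HCT116 as companion control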
# HUVEC inhibit: inhibitors of HUVEC proliferation, primary screen, cell-based, 384-well; 86,000 tested, 1.1% active; CellTiter-Glo luminescence, 72 h; hits give low values; viability, % at 10 µM (by protocol); AID 648, 2007;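 active = viability at or below 30%; inactive = viability above 30%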;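 also: 100% = median luminescence of DMSO-only cell control wells on each plate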
# HCT116 bCat-KO: primary screen for growth suppressors in beta-catenin knockout HCT116 cells (colon tumor, human); 140,000 tested, 1.5% active; viability, % at 10 µM; HCT116 beta-catenin knockout viability, CellTiter-Glo, 60 h; hits give low values;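 active = viability at or under a set limit, the compound median less 4 SD, cut at about 6% in these data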;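 also: 0% = Hyamine 1622 control at 20 µM and 100% = untreated cell control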
# Lung fibro prol: antiproliferative effect on LL 47 fibroblasts – human, LL 47 cells, CellTiter-Glo luminescence, primary screen; LL 47 human lung fibroblast viability, ATP luminescence; hits give low values; viability, % at 10 µM; 85,000 tested, 1.1% active;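 active = viability at or below 50% in the single dose screen; inactive = viability above 50%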;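 also: compound exposure lasted 72 h before the ATP readout; 100% = median luminescence of untreated cell-only wells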
#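 Signal: luminescent ATP detection, CellTiter-Glo; assay system: LL 47 human lung fibroblasts; input: 1,150 cells/well; incubation: overnight cell rest, 72 h compound treatment at 37 °C; measure: % viability versus median cells-only luminescence; medium: IMEM growth medium with 15% fetal bovine serum; dosing: compound addition at 0.1% DMSO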
# H69AR growth 86K: proliferation blockers of H69AR lung cancer cells, primary screen, cell-based, human, 86K library | H69AR lung tumor viability, ATP luminescence, 72 h; hits give low values | viability, % at 10 µM | 85,000 tested, 6% active;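 active = viability at or below 40%; inactive = viability above 40%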;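 also: multidrug resistant small cell line overexpressing MRP-1 efflux transporter; 100% = mean luminescence of untreated control wells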
# Starred values were filed as active, the others as inactive; . = no result given.
SMILES,PTEN del growth,HUVEC inhibit,HCT116 bCat-KO,Lung fibro prol,H69AR growth 86K
c1cnn(-c2nc(N3CCOCC3)nc(N3CCOCC3)n2)c1,66,58,61,49*,77
COc1ccc(-c2nc(C#N)c(NCc3ccccc3Cl)o2)cc1OC,6,59,23,93,5.7*
O=C(Oc1cccc2cccnc12)c1ccco1,1.8*,64,3.0*,5.2*,1.5*
Nc1nnc(-c2cc3ccccc3oc2=O)s1,81,87,75,100,95
O=C1c2[nH]nc(-c3ccccc3O)c2C(c2ccc(F)cc2)N1Cc1ccco1 (stereo not drawn),80,79,81,92,1.8*
CCN(CC)CCCN1C(=O)C(O)=C(C(C)=O)C1c1ccc(OC)cc1OC (stereo not drawn),.,101,.,103,107
CCOC(=O)N1CCC(N2CC34C=CC(O3)C(C(=O)Nc3ccc(OCC)cc3)C4C2=O)CC1 (stereo not drawn),94,95,93,95,96
CN1CCCN(C(c2ccccc2)c2ccc(Cl)cc2)CC1 (stereo not drawn),16,77,17,65,25*
COC(=O)c1c(NC(=O)CN2CCN(c3ccccc3OC)CC2)c2cc(C)ccc2n1C,95,66,88,87,29*
CCn1c2ccccc2c2cc(C3C(C#N)=C(N)Oc4n[nH]c(COC)c43)ccc21 (stereo not drawn),6,5.6*,2.3*,54,83
Clc1ccc(-n2nnnc2-c2cnc(-c3ccncc3)nc2-c2cccs2)cc1,8,76,61,92,9.8*
CN(C)CCCn1c(SCC(=O)Nc2sc3c(c2C#N)CCCC3)nnc1-c1ccncc1,98,.,96,.,.
Cc1ccc(S(=O)(=O)c2cc3c(=O)n4ccccc4nc3n(Cc3ccco3)c2=N)cc1C,62,87,70,73,7.8*
CCCCN(CCCC)S(=O)(=O)c1ccc(NC(=O)c2cccs2)cc1,7,78,8,88,26*
Cc1cc2c(c(=O)n1Cc1cccnc1)C(c1cccs1)C(C#N)=C(N)O2 (stereo not drawn),94,92,107,97,32*
Cc1nc(-c2ccccc2)cc(N2CCCC2)n1,99,.,101,.,.
O=C(CN1C(=O)c2ccccc2C1=O)c1ccccc1,104,96,108,100,93
CCOC(=O)C1=C(N)n2c(s/c(=C\c3cccs3)c2=O)=C(C(=O)OCC)C1c1cccs1 (stereo not drawn),17,40,19,60,29*
O=C(Nc1nc2ccc(S(=O)(=O)N3CCCCC3)cc2s1)C1CCCO1 (stereo not drawn),53,78,55,98,100
CCOC(=O)c1c(NC(=O)CN2C(=O)NC(C)(c3ccc(OC(F)F)cc3)C2=O)sc(C)c1C (stereo not drawn),70,.,78,.,.
CC(C)CC(=O)/C=C/n1c(=S)oc2ccccc21,2.4*,.,3.8*,.,.
O=C1CCCC(=O)C1=C1SCCS1,95,.,91,.,.
CC(C)(C)c1csc(NC(=O)c2ccc3nccnc3c2)n1,73,93,85,113,84
COc1ccc(NC(=O)CN2CCN(CC(=O)Nc3ccccc3Cl)CC2)cc1Cl,108,81,98,91,24*
Cc1c(N/C(=N/S(=O)(=O)c2ccc(Cl)cc2)c2ccccc2)c(=O)n(-c2ccccc2)n1C,86,.,90,.,.
SMILES,PTEN del growth,HUVEC inhibit,HCT116 bCat-KO,Lung fibro prol,H69AR growth 86K
CCCn1c(CCC(=O)Nc2ccccc2Cc2ccccc2)nc2cc(S(=O)(=O)N3CCOCC3)ccc21,70,107,63,90,39*
Cc1cccc(NC(NC(=O)c2ccccc2[N+](=O)[O-])C(Cl)(Cl)Cl)c1 (stereo not drawn),79,.,79,.,.
CCn1c(=O)c2c3c(sc2n2c(SCc4ccc(F)cc4)nnc12)CCCC3,.,66,.,81,16*
COc1ccccc1Nc1ncnc2nc[nH]c12,93,.,102,.,.
Cc1sc2nc(SCc3nc(-c4ccccc4)no3)n(-c3ccccc3)c(=O)c2c1C,87,.,89,.,.
Cc1ccc(-c2cc(-c3ccc4c(c3)OCO4)c(C#N)c(N)n2)o1,56,71,49,85,19*
O=C(NC(NC(=O)c1ccccc1)c1ccccc1)c1ccccc1,86,93,76,102,113
Cn1c(C(C#N)C2=C(Cl)C(=O)N(c3ccccc3)C2=O)nc2ccccc21 (stereo not drawn),75,87,96,98,63
COc1cc2c(=O)n(-c3ccc(C)cc3)c(=O)n(CC(=O)c3ccc4c(c3)OCO4)c2cc1OC,102,111,99,98,55
Cc1cc(C)n(-c2nc(Nc3ccccc3C(F)(F)F)nc(-n3nc(C)cc3C)n2)n1,3.5*,15*,2.9*,27*,8.1*
Cc1ccc(-n2nnnc2C(Cl)(Cl)c2nnnn2-c2ccc(C)cc2)cc1,1.3*,.,1.8*,.,.
Cc1ccc(-c2noc(CSc3nnc(Cc4ccccc4)n3-c3cccc(C)c3)n2)cc1,66,89,66,104,20*
CC(=O)n1cc(Nc2ccccc2C(=O)O)c2ccccc21,84,105,94,101,54
Cc1nn(-c2ccccc2)c(Cl)c1C1C(C#N)=C(N)Oc2c1c(C)nn2-c1ccccc1 (stereo not drawn),94,75,87,99,5.1*
CCOC(=O)CN(Cc1sccc1C)C(=O)Nc1ccc(OCC)cc1,99,.,95,.,.
Cc1c(C(=O)NC2CCCc3ccccc32)oc2ccc(S(=O)(=O)N3CCCCC3)cc12 (stereo not drawn),57,.,58,.,.
Cn1c(Cn2nnc(-c3ccccc3)n2)nnc1SCc1ccccc1Cl,94,108,97,99,95
CCOC(=O)NC1(Nc2ccc(Cl)cn2)Oc2ccccc2O1,87,79,88,96,28*
CN1CCN(c2ccc(S(=O)(=O)N3CCCCC3)cc2NC(=O)c2ccc(C#N)cc2)CC1,88,.,88,.,.
COc1ccc(-c2nsc3c(N4CCN(S(=O)(=O)c5ccccc5)CC4)ncnc23)cc1,.,73,.,90,6.2*
Cc1cccc(NC(=O)c2ccc([N+](=O)[O-])s2)c1C,2.2*,.,2.9*,.,.
COc1cc2nc(C3CC3)n(NC(=O)c3ccc(Cl)cc3)c(=O)c2cc1OC,59,68,55,91,24*
COC(=O)CNC(c1ccccc1Cl)c1cc(Br)ccc1NS(=O)(=O)c1ccc(C)cc1 (stereo not drawn),63,.,59,.,.
COc1ccc(C2=Nn3c(nnc3-c3ccc(OC)cc3)SC2)cc1,14,47,16,42*,22*
FC(F)(F)c1cc(-c2ccco2)nc(N2CCN(c3ccccc3)CC2)n1,76,97,84,90,70
COc1ccc(CCn2c(=S)[nH]c3cc(C(=O)NCc4ccco4)ccc3c2=O)cc1OC,85,7.3*,90,76,4.4*
CCCCCCc1cc2cc(-c3nnc(-c4ccccc4O)o3)c(=O)oc2cc1O,0.7*,.,0.7*,.,.
Cc1ccc(/C(N)=N/OC(=O)c2ccco2)cc1,94,84,96,99,76
Cc1cc(NC(=O)c2cc(C3CC3)on2)no1,.,102,.,105,104
CCSC1=C(C#N)C(c2ccc(C)s2)CC(=O)N1 (stereo not drawn),.,91,.,104,80

# Screening results: PubChem BioAssay, SRMLSC
